Screening data: PubChem BioAssay, several laboratories
TMEM16A inh: mouse TMEM16A channel inhibition, primary screen | normalized B-score (activity score, 25-100; higher = stronger inhibition) at 10 µM | hit rate 1.2% among 310,000 | HEK293 TMEM16A/YFP iodide influx fluorescence, ionomycin | Q8BHY3;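 active = ratio plate-corrected score three or more library SD toward inhibition, starting fluorescence score within five deviations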;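 also: score derived from kinetic fluorescence span divided by baseline fluorescence per well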
Beta apoptosis: beta cell apoptosis inhibition; hit rate 0.8% among 300,000; AID 435005; INS-1E cytokine-induced death, ATP luminescence, 48 h; percent of positive-control rescue, neutral wells zero; protection from apoptosis, % (no concentration beside the values);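 active = Every replicate reaches about 75%, or at least half do and their mean reaches it too, limit read from the data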;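 also: higher means more ATP so stronger rescue from cytokine killing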
MC4R ag barr: human MC4R agonism via beta-arrestin; P32245; hit rate 0.98% among 360,000; U2OS MC4R beta-arrestin complementation, luminescence; percent of melanotan II response, DMSO zero; activation, % at 8.9 µM;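 active = activation above a per-plate cutoff, the mean activation of sample wells on that plate plus 3 SD, cut at about 8% in these data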
CSC inhib: blocks cancer stem cells. cancer stem cell-like cells viability, luminescence. inhibition, % at 7.5 µM. hit rate 1.1% among 300,000. AID 2717; in the data active = inhibition above about 75%; tested in HMLE shEcad cells
MC4R antag cAMP: human MC4R antagonism in cAMP assay | P32245 | MC4R-expressing cells, MTII-stimulated cAMP, LANCE TR-FRET | inhibition, % at 6.5 µM | hit rate 0.48% among 360,000;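 active = inhibition above its plate's cutoff, the mean of tested wells on that plate plus 3 SD, cut at about 29% in these data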
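Material: U2OS-MC4R stable cell line | Reagent: Melanotan II challenge after compound preincubation | Doses: One concentration, 6.5 µM nominal | Incubation: 30-min compound preincubation, 1-h Melanotan II challenge, 1-h detection, room temperature | Signal: TR-FRET cAMP assay | Replicates: One well per compound, no replicates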
TMEM16A act: mouse TMEM16A channel activation, primary screen; Q8BHY3; HEK293 TMEM16A/YFP-H148Q/I152L, iodide quench fluorescence; hits give low values; B-score at 10 µM; hit rate 0.3% among 340,000;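 active = fluorescence-ratio B-score plate-corrected deviation score at least 3 library SD below zero, with starting fluorescence score within 5 deviations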;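 also: channel opened by trigger with iodide after compound preincubation; score built on the fluorescence ratio of max minus min over baseline; more negative score means more quench and so TMEM16A activation or potentiation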
TMEM16A reconf: reconfirmed blocker of mouse TMEM16A calcium-activated chloride channel; inhibition, % at 10 µM; AID 652189; shares compounds with TMEM16A inh; hit rate 39% among 2,300; HEK293 TMEM16A/YFP-H148Q, iodide quench fluorescence; ionomycin added to raise cell calcium;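 active = mean duplicate percent inhibition, scaled so buffer wells are 0 and the reference blocker 100, over three buffer SD above buffer mean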
TMEM16A Ca cntr: calcium mobilization counter-screen hit for TMEM16A inhibitor series. shares compounds with TMEM16A inh. AID 652231. TMEM16A/YFP HEK293, Fluo4 calcium mobilization. calcium response (% of ionomycin), % at 10 µM. hit rate 2% among 2,300;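 active = duplicate-averaged calcium signal over 20% of the ionomycin maximum, relative to buffer baseline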;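 also: each well's signal is peak minus trough fluorescence divided by its pre-addition baseline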
Parental YFP cnt: counter-screen for TMEM16A inhibitors: effect in parental YFP-HEK293 cells; YFP ratio F(max-min)/F0 at 10 µM; 2,300 tested, under 10 active; shares compounds with TMEM16A inh; iodide YFP quench, ionomycin;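 active = yellow fluorescent protein signal ratio exceeding the buffer control mean by over 5 SD of those controls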;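 also: ratio is mean of duplicate wells from kinetic YFP trace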
ClC-1 inh: blocks the rat ClC-1 voltage-dependent chloride channel | CHO ClC-1-YFP, iodide influx fluorescence quench; iodide control reads 0, buffer control 100 | 2,300 tested, under 10 active | ratio percent, % at 10 µM | shares compounds with TMEM16A inh;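 active = duplicate-mean ratio percent above the mean of iodide-only control wells, which defines zero, plus 5 of their SD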;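 also: higher percent means stronger block of ClC-1 iodide influx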
Target sequence (P35524 whole entry, looked up): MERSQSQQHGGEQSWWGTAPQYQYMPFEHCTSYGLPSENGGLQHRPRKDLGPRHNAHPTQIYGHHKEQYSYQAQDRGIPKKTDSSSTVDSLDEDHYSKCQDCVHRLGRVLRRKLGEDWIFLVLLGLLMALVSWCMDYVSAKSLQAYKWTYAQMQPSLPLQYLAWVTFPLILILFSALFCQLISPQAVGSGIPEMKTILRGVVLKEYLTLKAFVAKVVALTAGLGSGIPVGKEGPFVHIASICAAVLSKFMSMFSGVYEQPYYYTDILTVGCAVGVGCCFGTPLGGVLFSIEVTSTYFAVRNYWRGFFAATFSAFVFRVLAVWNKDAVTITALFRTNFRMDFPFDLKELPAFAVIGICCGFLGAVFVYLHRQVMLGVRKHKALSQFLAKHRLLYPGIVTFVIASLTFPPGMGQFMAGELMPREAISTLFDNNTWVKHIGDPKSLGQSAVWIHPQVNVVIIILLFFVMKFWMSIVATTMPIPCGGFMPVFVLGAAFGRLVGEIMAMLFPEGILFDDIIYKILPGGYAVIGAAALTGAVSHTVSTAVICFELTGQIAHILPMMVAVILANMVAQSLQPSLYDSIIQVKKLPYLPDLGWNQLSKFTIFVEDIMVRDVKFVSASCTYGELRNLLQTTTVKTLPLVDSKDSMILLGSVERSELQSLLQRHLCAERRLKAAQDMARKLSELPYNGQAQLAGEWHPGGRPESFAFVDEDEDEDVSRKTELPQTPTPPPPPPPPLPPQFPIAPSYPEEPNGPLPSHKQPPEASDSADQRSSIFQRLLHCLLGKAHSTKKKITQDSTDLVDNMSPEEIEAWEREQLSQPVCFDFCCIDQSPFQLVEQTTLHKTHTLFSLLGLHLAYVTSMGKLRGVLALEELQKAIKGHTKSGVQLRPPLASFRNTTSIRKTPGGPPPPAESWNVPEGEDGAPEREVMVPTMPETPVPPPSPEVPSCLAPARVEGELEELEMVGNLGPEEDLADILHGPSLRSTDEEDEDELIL
Numbers stand for hits; 0 = inactive; - = no result given. In the library only some 3.8% were active in any assay of this set; here they are far more common.

SMILES	TMEM16A inh	Beta apoptosis	MC4R ag barr	CSC inhib	MC4R antag cAMP	TMEM16A act	TMEM16A reconf	TMEM16A Ca cntr	Parental YFP cnt	ClC-1 inh
O=C(Nc1ccc(S(=O)(=O)Nc2ccc(F)cc2)cc1)c1ccc(CN2CCOCC2)cc1	25	0	0	0	0	0	39.0%	0	0	0
O=C(c1ccccc1)c1ccc2cc(O)ccc2c1	25	0	0	0	0	0	0	0	0	0
Cc1ccc2nc(NC(=O)c3ccccc3F)sc2c1	0	-	0	0	0	0	-	-	-	-
CCCn1c(=O)[nH]c(=O)c2c1nc(-c1ccc(C#N)cc1)n2CCOC	0	0	0	0	0	0	-	-	-	-
O=C(Nc1ccc(S(=O)(=O)N2CCOCC2)cc1)C1CCCCC1	25	0	0	0	0	0	0	0	0	0
O=C(Cc1ccc(Cl)cc1)Nc1ccncc1	25	0	0	0	0	0	0	0	0	0
CCc1ccc(NC(=O)c2cnc(SC)nc2C)cc1	0	0	0	0	0	0	-	-	-	-
C[C@H]1CN=C(Nc2ccccc2)N1CC1CCC1	0	0	0	0	0	0	-	-	-	-
CC(Sc1nc(NCc2ccccc2)nc(N(C)C)n1)C(=O)Nc1ccccc1 (centres undefined)	100	0	0	0	0	0	0	0	0	0
c1ccc(CNc2ncnc3sccc23)cc1	0	0	0	0	0	0	-	-	-	-
CCCOC(=O)c1ccc(-c2c(C)noc2-c2ccc(OC)cc2O)o1	100	0	0	0	0	0	0	0	0	0
Cc1ccc(SCCNC(=S)Nc2ccc(C)c(C)c2)cc1	100	0	0	0	0	0	26%	0	0	0
CN(CCOc1ccc(Cl)cc1)C(=O)CN1C(=O)NC2(CCCCC2)C1=O	0	0	0	0	0	0	-	-	-	-
Cc1ccccc1OCC(=O)N(Cc1ccc(N(C)C)cc1)C1CCS(=O)(=O)C1 (centres undefined)	100	0	0	0	0	0	0	0	0	0
COCCNC(=S)N(CCc1c(C)[nH]c2ccc(F)cc12)Cc1cccs1	0	0	0	0	0	0	-	-	-	-
Cc1ccc(N(C)S(=O)(=O)c2ccc(-c3cc(C)no3)s2)cc1	25	0	0	0	0	0	33.0%	0	0	0
CN(C(=O)COC(=O)c1cccc(S(=O)(=O)N(C)c2ccccc2)c1)C1CCCCC1	-	0	0	0	0	0	-	-	-	-
CN(C)C(=O)c1ccc(-c2cc3onc(-c4ccccc4)c3c(=O)n2C)cc1	-	0	0	0	0	0	-	-	-	-
NC(=O)CSc1nc(-c2ccccc2)nc2ccccc12	0	0	0	0	0	-	-	-	-	-
CCOc1ccc(C(=O)N(c2ccccn2)C2CCCCC2)cc1	0	0	0	0	0	0	-	-	-	-
COc1ccc(C(=O)Oc2c(CN3CCOCC3)cc(Cl)c3cccnc23)cc1	0	0	0	0	0	0	-	-	-	-
COc1ccc(C(=O)/C=C/c2cn(CC(O)CN3CCN(C)CC3)c3ccccc23)cc1OC (centres undefined)	0	0	0	0	0	0	0	0	0	0
COc1cc(OC)c(CN2CCCN(C)CC2)cc1Br	0	0	0	0	0	0	-	-	-	-
CN(c1ccccc1)C(c1ccc(F)cc1)c1nnnn1C1CCCC1 (centres undefined)	0	0	0	0	0	0	0	0	0	0
COc1cccc(Nc2nc(NCC3CCCO3)c3ccccc3n2)c1 (centres undefined)	100	0	0	0	0	0	44%	0	0	0
SMILES	TMEM16A inh	Beta apoptosis	MC4R ag barr	CSC inhib	MC4R antag cAMP	TMEM16A act	TMEM16A reconf	TMEM16A Ca cntr	Parental YFP cnt	ClC-1 inh
CCC(O)C1CCN(C(=O)c2cc(COc3ccc4ncccc4c3)on2)CC1 (centres undefined)	100	105.8	0	0	0	0	0	0	0	0
O=C(NC(=S)Nc1cccc([N+](=O)[O-])c1)C1CCCCC1	0	0	0	0	0	0	-	-	-	-
COc1ccc2nc(NC(=O)c3ccccc3C(=O)O)sc2c1	0	0	0	0	0	0	-	-	-	-
CCN(c1ccccc1)S(=O)(=O)c1cc(NC(=O)COC(=O)C2CC2)ccc1Cl	100	0	0	0	0	0	0	0	0	0
Cn1cccc1/C=C1/SC(=S)N(CC(=O)O)C1=O	0	0	0	0	0	0	0	0	0	0
Cc1ccccc1Cn1ccc(NC(=O)c2cnn3c2NC(c2ccccc2)CC3C(F)(F)F)n1 (centres undefined)	25	0	0	0	0	0	0	0	0	0
O=C(NNC(=O)c1ccc2ccccc2c1)c1cccc(Br)c1	-	-	0	-	0	0	-	-	-	-
CCCC(=O)c1ccc(N2CCN(C(=O)c3ccccc3Br)CC2)c(F)c1	100	0	0	0	0	0	20%	0	0	0
COc1ccccc1NS(=O)(=O)c1cccc(NS(=O)(=O)c2cc(C(=O)O)ccc2Cl)c1	-	-	0	-	0	-	-	-	-	-
CCc1nc2c(OCC(=O)C(C)(C)C)cccn2c1N(C)C(=O)CC(C)C	-	-	0	-	0	-	-	-	-	-
CCN(C(=O)COC(=O)c1cnc(C)cn1)C1CCCCC1	100	0	0	0	0	0	0	0	0	0
O=C(O)CN(c1ccccc1F)S(=O)(=O)c1ccccc1	0	0	0	0	0	0	0	0	0	0
N#Cc1c(NC(=O)c2ccc([N+](=O)[O-])o2)sc2c1CCC2	100	0	0	0	0	0	41.0%	0	0	0
COc1cc2c(C(=O)N3CCN(c4ccccc4)CC3)c(C)oc2cc1Br	0	0	0	0	0	0	0	0	0	0
COc1ccc(NS(=O)(=O)c2ccc3oc(SC4CCOC4=O)nc3c2)cc1 (centres undefined)	25	0	0	0	0	0	37%	0	0	0
CC(=O)c1c(C)[nH]c(C(=O)COC(=O)c2c(-c3ccccc3)noc2C)c1C	-	0	0	0	0	0	-	-	-	-
